Reference: article PMC6981055 (Biochemical pharmacology, 2019)
Converted amounts (≈) assume the structure as drawn. “Also recorded” adds a separate entry of the source.

What was measured:
CEM cells = experiment: Cell proliferation assay: rescue of CEM cells from gemcitabine; assay type: cell-based, human; settings: CEM cells treated with gemcitabine with and without DI-87
Procedure, shortened: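 CEM cells plated at 1×10^3 cells/well, exposed to increasing gemcitabine concentrations (up to 10 μM) with or without 1 μM test compound for 72 hr. Viability read by CellTiter-Glo luminescence after 5 min at room temperature.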

[1] = target: bovine serum albumin (BSA) (Bos taurus, UniProt P02769); experiment: Protein binding assessed by IC50 of dCK inhibitor in presence of BSA; assay type: in vitro ADME; settings: 25 and 50 mg/mL BSA
Sequence of bovine serum albumin (BSA) (P02769 25-607): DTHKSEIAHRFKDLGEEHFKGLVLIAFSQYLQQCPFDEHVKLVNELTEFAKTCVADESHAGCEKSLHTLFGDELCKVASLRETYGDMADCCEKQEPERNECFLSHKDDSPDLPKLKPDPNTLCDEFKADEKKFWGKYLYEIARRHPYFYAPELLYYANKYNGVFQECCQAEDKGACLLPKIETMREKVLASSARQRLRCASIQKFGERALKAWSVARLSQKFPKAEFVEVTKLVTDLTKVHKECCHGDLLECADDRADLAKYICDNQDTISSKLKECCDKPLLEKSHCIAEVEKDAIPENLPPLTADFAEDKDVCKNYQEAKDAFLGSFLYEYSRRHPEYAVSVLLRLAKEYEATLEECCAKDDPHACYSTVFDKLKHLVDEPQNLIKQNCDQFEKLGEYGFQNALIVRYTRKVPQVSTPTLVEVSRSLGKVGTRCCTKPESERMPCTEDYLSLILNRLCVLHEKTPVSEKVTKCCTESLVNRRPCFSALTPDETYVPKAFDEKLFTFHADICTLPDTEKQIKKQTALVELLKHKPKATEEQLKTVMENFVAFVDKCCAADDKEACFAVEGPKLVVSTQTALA
Procedure, shortened: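 IC50 was compared between the two BSA levels, with duplicate determinations (n=2) reported as mean±SD.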

[2] = assay type: in vivo, NSG mice
Procedure, shortened: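 Female NSG mice with subcutaneous CEM xenografts (from 50 mm3) given oral gavage at 10, 25 or 50 mg/kg in PEG-200:Transcutol:Labrasol:Tween-80 (5:3:1:1). One terminal plasma and tumor sample per mouse at 1, 3, 6, 9 and 24 h (n=5 per time point). Methanol extraction with internal standard, LC-MS/MS-MRM. Population model with gut depot, plasma and tumor compartments (ADVAN6, TRANS1), exponential inter-subject error and actual tumor volumes.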

dCK = dCK (Homo sapiens, UniProt P27707); experiment: dCK activity in CEM tumors by [18F]CFA MicroPET/CT, PK-PD model; assay type: in vivo, NSG mice
Sequence of dCK (P27707 whole entry): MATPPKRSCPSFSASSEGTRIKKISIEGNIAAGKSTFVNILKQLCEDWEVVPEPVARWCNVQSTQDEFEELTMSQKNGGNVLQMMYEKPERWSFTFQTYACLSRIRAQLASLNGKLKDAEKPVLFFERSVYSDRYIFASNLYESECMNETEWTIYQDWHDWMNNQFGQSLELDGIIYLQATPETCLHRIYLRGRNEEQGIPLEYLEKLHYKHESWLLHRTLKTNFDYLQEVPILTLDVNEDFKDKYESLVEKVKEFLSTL
Procedure, shortened: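 Male NSG mice bearing subcutaneous CEM tumors (250 mm3) received a single oral dose (5, 10 or 25 mg/kg) in lipid/surfactant vehicle, one time point per mouse (N=4 per time point). Mice were anesthetized and given 740 kBq [18F]CFA i.v. 3 h before imaging. MicroPET/CT acquisition ran 10 min with MAP reconstruction, co-registered CT and manual 3D tumor regions of interest. Modelled tumor concentrations were linked to the effect compartment; linear, Emax and sigmoid Emax fits were compared.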

CEM tumor xenografts = experiment: Growth inhibition of CEM tumor xenografts, DI-87 with thymidine, PK-PD model; assay type: in vivo; settings: for Tumor growth, single agent: agent given alone
Procedure, shortened: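 NSG mice (8–12 weeks) carried subcutaneous CEM xenografts (2 × 10^6 cells, PBS/matrigel 50/50). Dosing began at 50 mm3: oral gavage QD or BID for 16–18 days (PEG-200:Transcutol:Labrasol:Tween-80, 5:3:1:1), plus thymidine 2 g/kg i.p. BID in saline. Controls: thymidine alone, compound plus saline, vehicle plus saline. Tumor size tracked (n=5). An Emax indirect-response PD model was linked to population PK tumor concentrations.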

[3] = oral 10, 25, 50 mg/kg, plasma-tumor population PK model
[4] = plasma-tumor population PK model
[5] = sigmoid Emax indirect response model

COc1ccc(-c2nc([C@@H](C)Sc3nc(N)cc(N)n3)c(C)s2)cc1OCCN1CCOCC1 [DI-87, (R)-2-((1-(2-(4-methoxy-3-(2-morpholinoethoxy)phenyl)-5-methylthiazol-4-yl)ethyl)thio)pyrimidine-4,6-diamine]
Prevention of gemcitabine cytotoxicity (CEM cells): fully prevented cytotoxicity following gemcitabine treatment
Protein binding (IC50 in presence of BSA) [1]: low protein binding; also recorded: retained its potency in the presence of albumin
Protein binding (IC50 in presence of BSA) ([1]; listed as (R)-DI-87): comparatively lower than its predecessor
Half-life (plasma) ([2]; 0.693/(CL/V)): 4.2 h
half-life ([2]; female, NSG, mouse, plasma, oral, Half-life (plasma), 0.693/(CL/V)): 4 h
KA (absorption constant) ([2]; fixed to the estimate from the plasma PK model): 0.66 (FIXED) hr
Time of peak tumor concentration ([2]; oral 10, 25, 50 mg/kg, CEM tumor): 3 to 9 h
CL [2, 3]: 7.67 mL/min/kg
V (plasma volume of distribution) [2, 3]: 2.78 L/kg
Q (intercompartmental clearance plasma-tumor) [2, 4]: 0.075 mL/min/kg
Scalar [2, 4]: 3.69
EC50 (dCK): 617 nM
Gamma (Hill coefficient), DCK inhibition PK-PD model (dCK; [5]): 58.6
Kin, DCK inhibition PK-PD model (dCK; [5]): 0.76
Kout, DCK inhibition PK-PD model (dCK; [5]): 0.12
Emax, DCK inhibition PK-PD model (dCK; sigmoid Emax indirect response model, linked to tumor concentrations): 1.20
dCK inhibition (PET) (dCK; single oral dose 5 mg/kg): minimal dCK inhibition with rapid recovery
dCK inhibition (PET) (dCK; single oral dose 10 mg/kg): full inhibition with recovery initiating at the 12 hr time point
Earliest time of full dCK inhibition (PET) (dCK; single oral dose 25 mg/kg): 3 h
Time to full recovery of dCK enzyme activity (PET) (dCK; single oral dose 25 mg/kg): ≤ 36 h
Tumor growth inhibition (CEM tumor xenografts; DI-87 25 mg/kg BID oral with thymidine 2 g/kg i.p. BID, 25 mg/kg): Near complete growth inhibition; also recorded: maximal tumor growth inhibition
Emax, Growth Inhibition PK-PD Model (CEM tumor xenografts; Emax indirect response model, DI-87 with i.p. thymidine): 1.06
EC50 (CEM tumor xenografts; Mus musculus, ip, read-out: EC50, Growth Inhibition PK-PD Model): 3.63 µg/mL (≈ 7.22 µM)
Tumor growth, single agent (CEM tumor xenografts; data not shown): tumor growth curves similar to the control; also recorded: essentially no ability to inhibit growth
Tolerability as a single agent (CEM tumor xenografts; single agent, higher doses, data not shown): well tolerated at higher doses

Cc1cn([C@H]2C[C@H](O)[C@@H](CO)O2)c(=O)[nH]c1=O [thymidine, reference compound]
Tumor growth, single agent (CEM tumor xenografts; data not shown): tumor growth curves similar to the control
